In ChEMBL document CHEMBL1140930 (J Med Chem, 2009):

Tests used:
[1] = tested on: K562; assay: Antiproliferative activity against human K562 cells after 48 hrs; format: functional, cell-based; conditions: K562, 48 h
Summary of the method: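 K562 cells (RPMI 1640, 10% FBS, 37 °C, 5% CO2) plated at 2 × 10⁵ cells/mL. Compounds dissolved in DMSO/methanol 1:1, vehicle 0.5%. Cells counted in a Neubauer chamber after 48 h and expressed as % of untreated control. Triplicate wells, three experiments. IC50 from nonlinear regression.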

[2] = target: Tubulin (Sus scrofa, UniProt P02554+P02550); assay: Inhibition of pig brain tubulin polymerization after 30 mins by turbidimetric assay
Summary of the method: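 Microtubule protein from porcine brain (80–90% tubulin, 10–20% MAPs), purified by two disassembly/reassembly cycles. Assay buffer: 20 mM PIPES pH 6.8, 80 mM NaCl, 0.5 mM MgCl2, 1 mM EGTA, 1 mM DTT. Protein at 1.2 mg/mL with 0.6 mM GTP final, 1% DMSO final, 37 °C.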

IC50 [1] [µM] | IC50 [2] [µM] | SMILES
27 | > 10 | O=C1c2ccccc2C(C(O)C(=O)c2ccccc2)c2ccccc21 (stereo not given)
– | 0.9 | COc1ccc(C(=O)C=C2c3ccccc3C(=O)c3ccccc32)c(OC)c1
11 | > 10 | COc1ccc(C(=O)C=C2c3ccccc3C(=O)c3ccccc32)c(OC)c1OC
0.7 | 3.7 | COc1cc(C(=O)C=C2c3ccccc3C(=O)c3ccccc32)cc(OC)c1OC
> 30 | > 10 | COc1ccc(C(=O)C=C2c3ccccc3C(=O)c3ccccc32)c(O)c1OC
1.9 | 10 | COc1ccccc1OC(=O)C=C1c2ccccc2C(=O)c2ccccc21
5.21 | 10 | O=C(C=C1c2ccccc2C(=O)c2ccccc21)c1cccs1
3.43 | 0.9 | O=C(C=C1c2ccccc2C(=O)c2ccccc21)c1ccc(O)cc1
0.69 | 2.3 | COc1csc(C(=O)C=C2c3ccccc3C(=O)c3ccccc32)c1
2.6 | 3.3 | COc1cccc(C(=O)C=C2c3ccccc3C(=O)c3ccccc32)c1
10 | – | COc1ccc(C(=O)COc2c3ccccc3cc3ccccc23)cc1
